Test results as given in ChEMBL document CHEMBL1159121, “Synthesis, in vitro structure-activity relationship, and in vivo studies of 2-arylthiazolidine-4-carboxylic acid amides as anticancer agents” (Bioorg Med Chem, 2010).
Active and inactive are the calls of the source. The calls are words filed in the database; no cut-off is given here.

Key:
NCI-H23 = experiment: Growth inhibition of human NCI-H23 cells; assay type: functional; settings: for CC50: read-out: LC50 (the source's name)
KM12 = experiment: Growth inhibition of human KM12 cells; assay type: functional
MCF7 = experiment: Growth inhibition of human MCF7 cells; assay type: functional
A-375 [1] = experiment: Cell cycle arrest in human A375 cells by assessed as increase in accumulation at subG1 phase […] by flow cytometry; assay type: functional, cell-based
A-375 [2] = experiment: Inhibition of human A375 cells colony formation at 2 uM after 7 days by colony-formation assay; assay type: functional, cell-based
NCI-H322M = experiment: Growth inhibition of human NCI-H322M cells; assay type: functional; settings: for CC50: read-out: LC50 (the source's name)
SK-MEL-2 = experiment: Growth inhibition of human SK-MEL-2 cells; assay type: functional
A-375 [3] = experiment: Antitumor activity against human A375 cells xenografted in athymic nude mouse assessed as tumor growth inhibition at 10 mg/kg, ip once daily administered 7 days after inoculation for 22 days; assay type: functional; parameters: scale not given: the % may be the effect or the level left; settings: route intraperitoneal
Summary of the method: (§1)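 Male athymic nude mice, 4–5 weeks old, received 2.5 × 10^6 A375 cells (FBS-free DMEM mixed 1:1 with Matrigel) subcutaneously in the right dorsal flank. At about 150 mm3 (~day 7), mice were grouped by tumor size (n = 8). Drug in 80% Tween 80/20% Captex 200 was injected daily, with vehicle controls i.p. Calipers twice weekly (a×b²×0.5); % reduction at day 22 = 100×[(T–T0)/(C–C0)]. Body weight tracked.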

LNCaP [4] = experiment: Cell cycle arrest in human LNCAP cells by assessed as increase in accumulation at subG1 phase […] by flow cytometry; assay type: functional, cell-based
MDA-MB-435 = experiment: Growth inhibition of human MDA-MB-435 cells; assay type: functional; settings: for CC50: read-out: LC50 (the source's name)
RH7777 = experiment: Cytotoxicity against rat RH7777 cells after 96 hrs by SRB assay; assay type: cell-based; settings: RH7777, 96 h
Summary of the method: (§2)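 Prostate lines in RPMI1640/10% FBS; RH7777 in DMEM/10% FBS. Cells TCA-fixed, stained with 0.4% SRB, absorbance read at 540 nm. IC50 from nonlinear regression of % survival against concentration.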

A-375 [5] = experiment: Antitumor activity against human A375 cells xenografted in athymic nude mouse assessed as tumor growth inhibition at 5 mg/kg, ip once daily administered 7 days after inoculation for 22 days; assay type: functional; parameters: scale not given: the % may be the effect or the level left; settings: route intraperitoneal; summary of the method: as §1
Malme-3M = experiment: Growth inhibition of human MALME-3M cells; assay type: functional
786-0 = experiment: Growth inhibition of human 786-0 cells; assay type: functional; settings: for CC50: read-out: LC50 (the source's name)
A549 = experiment: Growth inhibition of human A549 cells; assay type: functional
[6] = Cytotoxicity against human fibroblasts after 48 hrs by SRB assay; assay type: cell-based; settings: Fibroblast
Summary of the method: (§3)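 Melanoma lines and control fibroblasts grown at 37 °C, 5% CO2, then exposed to a wide concentration range for 48 h in round-bottom 96-well plates. Fixed with 10% TCA, stained with SRB, protein read at 560 nm. IC50 (50% growth inhibition versus untreated) obtained by nonlinear regression.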

MDA-MB-468 = experiment: Growth inhibition of human MDA-MB-468 cells; assay type: functional
Mus musculus = experiment: Toxicity in ip dosed athymic nude mouse assessed as body weight loss; assay type: organism-based; settings: in vivo
Summary of the method: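 Male athymic nude mice (4–5 weeks) given subcutaneous A375 cells in Matrigel (1:1). At about 150 mm3, near day 7, split into groups of n = 8. Dosed at 5 or 10 mg/kg in 80% Tween 80/20% Captex 200, injected once daily for 22 days. Vehicle (intraperitoneal) and DTIC 60 mg/kg controls. Body weight and activity monitored throughout.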

[7] = Toxicity in mouse assessed as maximum tolerated dose; assay type: organism-based; settings: in vivo
Summary of the method: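 Tolerability was determined in ICR mice, with the compound formulated in a co-solvent of 80% Tween 80 and 20% Captex 200.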

T47D = experiment: Growth inhibition of human T47D cells; assay type: functional
A-375 [8] = experiment: Inhibition of human A375 cells colony formation at 100 uM after 7 days by colony-formation assay; assay type: functional, cell-based
NCI/ADR-RES = experiment: Growth inhibition of human NCI/ADR-RES cells; assay type: functional; settings: for CC50: read-out: LC50 (the source's name)
A498 = experiment: Growth inhibition of human A498 cells; assay type: functional; settings: for CC50: read-out: LC50 (the source's name)
SK-MEL-28 = experiment: Growth inhibition of human SK-MEL-28 cells; assay type: functional; settings: for CC50: read-out: LC50 (the source's name)
OVCAR-4 = experiment: Growth inhibition of human OVCAR4 cells; assay type: functional; settings: for CC50: read-out: LC50 (the source's name)
NCI-H226 = experiment: Growth inhibition of human NCI-H226 cells; assay type: functional; settings: for CC50: read-out: LC50 (the source's name)
A-375 [9] = experiment: Inhibition of human A375 cells colony formation at 20 uM after 7 days by colony-formation assay; assay type: functional; settings: A-375, 168 h
K562 = experiment: Growth inhibition of human K562 cells; assay type: functional
A-375 [10] = experiment: Antiproliferative activity against human A375 cells after 48 hrs by SRB assay; assay type: functional, cell-based; settings: A-375, 48 h; summary of the method: as §3
PPC-1 = experiment: Antiproliferative activity against human PPC1 cells after 96 hrs by SRB assay; assay type: functional, cell-based; settings: PPC-1, 96 h; summary of the method: as §2
LNCaP [11] = experiment: Antiproliferative activity against human LNCAP cells after 96 hrs by SRB assay; assay type: functional, cell-based; summary of the method: as §2
PC-3 = experiment: Antiproliferative activity against human PC3 cells after 96 hrs by SRB assay; assay type: functional, cell-based; settings: PC-3, 96 h
CAKI-1 = experiment: Growth inhibition of human Caki1 cells; assay type: functional
DU-145 = experiment: Antiproliferative activity against human DU145 cells after 96 hrs by SRB assay; assay type: functional, cell-based; settings: DU-145, 96 h; summary of the method: as §2
[12] = Selectivity ratio of IC50 for human fibroblasts to IC50 for human melanoma cells; assay type: ADME; settings: human fibroblasts and human melanoma cells, read-out: Ratio IC50
HOP-92 = experiment: Growth inhibition of human HOP92 cells; assay type: functional
[13] = read-out: LC50 (the source's name)

CCCCCCCCCCCCCCCCNC(=O)[C@@H]1CSC(c2ccc(NC(C)=O)cc2)N1 (mixture of isomers)
GI50 (NCI-H23): 320 nM
TGI (NCI-H23): 1050 nM
CC50 (NCI-H23): 4.86 µM
GI50 (KM12): 180 nM
TGI (KM12): 330 nM
CC50 (KM12; [13]): 580 nM
GI50 (MCF7): 190 nM
TGI (MCF7): 380 nM
CC50 (MCF7; [13]): 800 nM
Activity (A-375 [1]): Dose-dependent effect
Activity (A-375 [2]): Active
GI50 (NCI-H322M): 280 nM
TGI (NCI-H322M): 0.85 µM
CC50 (NCI-H322M): 3.22 µM
GI50 (SK-MEL-2): 250 nM
TGI (SK-MEL-2): 540 nM
CC50 (SK-MEL-2; [13]): 1750 nM
Activity (A-375 [3]): 62%
Activity (LNCaP [4]): Dose-dependent effect
GI50 (MDA-MB-435): 150 nM
TGI (MDA-MB-435): 300 nM
CC50 (MDA-MB-435): 0.6 µM
IC50 (RH7777): 6.8 µM
Activity (A-375 [5]): 25%
GI50 (Malme-3M): 320 nM
TGI (Malme-3M): 1110 nM
CC50 (Malme-3M; [13]): 3.95 µM
GI50 (786-0): 220 nM
TGI (786-0): 420 nM
CC50 (786-0): 0.77 µM
GI50 (A549): 360 nM
TGI (A549): 1350 nM
CC50 (A549; [13]): 5.28 µM
IC50 [6]: 16 µM
GI50 (MDA-MB-468): 220 nM
TGI (MDA-MB-468): 510 nM
CC50 (MDA-MB-468; [13]): 1540 nM
Activity (Mus musculus): Non-toxic
MTD [7]: 42 mg/kg
GI50 (T47D): 240 nM
TGI (T47D): 530 nM
CC50 (T47D; [13]): 2300 nM
Activity (A-375 [8]): Active
GI50 (NCI/ADR-RES): 250 nM
TGI (NCI/ADR-RES): 520 nM
CC50 (NCI/ADR-RES): 0.17 µM
GI50 (A498): 940 nM
TGI (A498): 2.2 µM
CC50 (A498): 4.97 µM
GI50 (SK-MEL-28): 130 nM
TGI (SK-MEL-28): 260 nM
CC50 (SK-MEL-28): 520 nM
GI50 (OVCAR-4): 230 nM
TGI (OVCAR-4): 490 nM
CC50 (OVCAR-4): 0.12 µM
GI50 (NCI-H226): 230 nM
TGI (NCI-H226): 390 nM
CC50 (NCI-H226): 0.69 µM
inhibition at 20 µM (A-375 [9]): 75%
GI50 (K562): 210 nM
TGI (K562): 430 nM
CC50 (K562; [13]): 900 nM

CCCCCCCCCCCCCCCCCCNC(=O)[C@@H]1CSC(c2ccccc2)N1 (mixture of isomers)
IC50 (A-375 [10]): 15 µM
GI50 (NCI-H23): 1840 nM
TGI (NCI-H23): 3360 nM
CC50 (NCI-H23): 6.17 µM
GI50 (NCI-H322M): 2280 nM
TGI (NCI-H322M): 5.15 µM
CC50 (NCI-H322M): 15.4 µM
GI50 (MDA-MB-435): 2010 nM
TGI (MDA-MB-435): 4120 nM
CC50 (MDA-MB-435): 8.45 µM
IC50 (PPC-1): 2400 nM
IC50 (RH7777): > 20 µM
IC50 (LNCaP [11]): 4.2 µM
GI50 (786-0): 1780 nM
TGI (786-0): 3170 nM
CC50 (786-0): 5.63 µM
IC50 [6]: 29.8 µM
IC50 (PC-3): 10 µM
GI50 (NCI/ADR-RES): 2020 nM
TGI (NCI/ADR-RES): 3850 nM
CC50 (NCI/ADR-RES): 7.37 µM
GI50 (CAKI-1): 2300 nM
TGI (CAKI-1): 4.31 µM
CC50 (CAKI-1; [13]): 8.08 µM
GI50 (A498): 2730 nM
TGI (A498): 5.3 µM
CC50 (A498): 11.5 µM
GI50 (SK-MEL-28): 1490 nM
TGI (SK-MEL-28): 2810 nM
CC50 (SK-MEL-28): 5300 nM
IC50 (DU-145): 10.8 µM
GI50 (OVCAR-4): 2610 nM
TGI (OVCAR-4): 5410 nM
CC50 (OVCAR-4): 17.5 µM
GI50 (NCI-H226): 2060 nM
TGI (NCI-H226): 3830 nM
CC50 (NCI-H226): 7.11 µM
selectivity ratio [12]: 2.6
GI50 (HOP-92): 2060 nM
TGI (HOP-92): 4.12 µM
CC50 (HOP-92; [13]): 8.27 µM
